# Screens (PubChem)
# Shown are actives, neighbours in structure and some others; about 3.5% of the full set was active somewhere.
# MrgX1 antag: blocks BAM8-22 activation of human MrgX1 receptor. 1.3% of 310,000 active. B-score at 10 µM. MRGX1-HEK293 calcium flux, Fluo-4, BAM8-22 antagonism; active compounds read low. Q96LB2. AID 588676;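 active = calcium-response B-score plate-corrected more than 3 library SD below zero, starting fluorescence within 5 deviations, no agonist response on first addition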;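 note: peak minus trough fluorescence over baseline after final BAM8-22 challenge near maximal dose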
# Target sequence (Q96LB2 whole entry, looked up): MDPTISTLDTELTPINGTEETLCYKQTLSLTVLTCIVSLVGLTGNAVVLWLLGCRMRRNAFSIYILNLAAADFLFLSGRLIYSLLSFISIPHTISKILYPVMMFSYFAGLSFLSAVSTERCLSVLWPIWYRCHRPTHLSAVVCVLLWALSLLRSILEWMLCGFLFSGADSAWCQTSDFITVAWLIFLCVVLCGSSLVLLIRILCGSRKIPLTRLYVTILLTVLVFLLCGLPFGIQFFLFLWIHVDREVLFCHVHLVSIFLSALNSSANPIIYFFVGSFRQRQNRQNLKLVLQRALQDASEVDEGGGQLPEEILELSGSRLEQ
# RGS4 pot: potentiators or activators of RGS4; HEK293 M3R/inducible RGS4, carbachol calcium flux Fluo4; active compounds read low; B-score at 10 µM; 0.92% of 310,000 active;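 active = B-score of the integrated calcium signal more than 4 SD below the library mean, with starting fluorescence not abnormally high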;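 note: negative B-score means reduced calcium response which marks RGS4 activation or potentiation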
#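 Reagent: ECmax carbachol challenge; Test system: M3R-expressing HEK293 line, RGS4 induced by doxycycline; Schedule: overnight RGS4 induction, 30 min dye load 37 °C, 20 min compound RT; Detection: calcium dye Fluo4 fluorescence; Read-out: Agonist-evoked peak-minus-minimum fluorescence over baseline, integrated ratio, B score.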
# RGS4 block: human RGS4 inhibition. P49798. HEK293 M3R/RGS4 inducible, Fluo-4 calcium flux; active compounds read high; triggered by carbachol at its EC20. B-score at 10 µM. 0.45% of 310,000 active;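 active = B-score, a plate-corrected calcium signal, over three deviations above library mean, with baseline fluorescence within five deviations of library mean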;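 note: RGS4 expression induced by doxycycline in cells with stable M3 receptor; B-score is computed from the integrated fluorescence ratio over baseline after carbachol; higher B-score means a larger calcium signal and so more RGS4 inhibition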
# Target sequence (P49798 whole entry, looked up): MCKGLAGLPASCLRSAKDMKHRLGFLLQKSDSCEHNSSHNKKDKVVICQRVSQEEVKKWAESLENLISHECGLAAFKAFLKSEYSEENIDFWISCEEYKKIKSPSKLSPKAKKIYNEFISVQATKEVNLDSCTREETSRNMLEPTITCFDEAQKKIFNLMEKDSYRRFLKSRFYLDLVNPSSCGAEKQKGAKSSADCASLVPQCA
# MrgX1 ag: human MrgX1 receptor agonism, primary screen | MrgX1-HEK293 cells, Fluo-4 calcium fluorescence, agonist mode; active compounds read high | B-score at 10 µM | 0.44% of 310,000 active;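 active = calcium response B-score plate-corrected fluorescence ratio at least 3 library SD, with starting fluorescence B-score inside 5 SD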
#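 System: HEK293 cells stably expressing human MrgX1 receptor; Dosing: test compound in the initial addition of three; Schedule: overnight plating, then 30 min 37 °C plus 30 min room-temperature dye loading; Detection: kinetic calcium dye fluorescence, Fluo-4 NW; Controls: per-plate positive and negative controls for Z′ factor.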
# MrgX1 allo act: human MrgX1 positive allosteric modulation, primary screen | MrgX1-HEK293, Fluo-4 calcium flux, FDSS; active compounds read high | 0.63% of 310,000 active | B-score at 10 µM | AID 588675 | Q96LB2;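 active = plate-corrected calcium response at least 3 library SD above typical, normal starting fluorescence, not activating the receptor alone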;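 note: compound read alongside a low EC10 to EC30 dose of BAM8-22 agonist; peak minus trough fluorescence over baseline measured at the second addition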
# RGS4 block valid: validation of RGS4 inhibitors; shares compounds with RGS4 block; HEK293 M3R/RGS4, carbachol calcium Fluo-4 fluorescence; carbachol added at its EC20; 0 = buffer wells, 100 = carbachol control; calcium response, % at 10 µM; 65% of 1,700 active; AID 492999;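 active = duplicate-averaged calcium response above the buffer-only control mean plus 5 SD of those controls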;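 note: integrated fluorescence ratio F max minus min over baseline F0; higher response in RGS4-induced cells means RGS4 inhibition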
# RGS4 uninduced: counter-screen for RGS4 inhibitors: effect in non-induced cells; HEK293 M3R non-induced, carbachol calcium Fluo-4; submaximal (EC20) carbachol stimulus; buffer wells 0%, carbachol control wells 100%; shares compounds with RGS4 block; 20% of 1,900 active; activity (percent), % at 10 µM; call rule not given here;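 note: RGS4 induction absent so cells express M3R without RGS4; higher means more calcium signal and flags a non-specific hit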
# M3R basal Ca ctr: second counter-screen for RGS4 inhibitors: non-induced cells without carbachol. shares compounds with RGS4 block. HEK293 M3R/RGS4 non-induced, Fluo-4 calcium, no carbachol; normalised: buffer wells 0%, carbachol wells 100%. calcium response (agonist-mode artifact), % at 10 µM. 22% of 1,900 active;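 active = duplicate-averaged calcium rise in uninduced cells above buffer wells' mean plus 5 SD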
# Numbers stand for hits; - = inactive; . = no result given.
SMILES,MrgX1 antag,RGS4 pot,RGS4 block,MrgX1 ag,MrgX1 allo act,RGS4 block valid,RGS4 uninduced,M3R basal Ca ctr
CC1=NN(c2ccc(C)cc2C)C(=O)C1C(c1cccc(O)c1)C1C(=O)N(c2ccc(C)cc2C)N=C1C (configuration not stated),-,-,5.28,-,-,13.5%,50.0%,-
O=C(CCN1CCN(C(=O)c2ccccc2)CC1)c1ccc(Br)cc1,-,-,6,-,-,-,-,10%
CCN(CC)C(=O)C(=O)c1cccn1-c1cccc(OC)c1C#N,-,-,-,-,-,.,.,.
COc1ccc(-c2nc(CS(=O)CC(=O)NC(C)CCc3ccccc3)c(C)o2)cc1OC (configuration not stated),-,-,-,-,-,.,.,.
O=C(/C=C/c1ccc(O)c(O)c1)c1ccc(S(=O)(=O)N2CCCCCC2)cc1,-,-,15.7,-,-,23.0%,43.5%,-
Oc1ccc(Cl)cc1C=NCCc1ccccc1,-,-,5.02,-,-,21.5%,35.0%,11.0%
Cc1ccc(Nc2nc(N)nc(CCl)n2)cc1,-,-,4.73,-,-,7.0%,-,-
CCc1ccc2c(c1)c(N=NC1=NC(=O)CS1)c(O)n2C,-,-,-,-,-,.,-,-
COc1cccc(Nc2nc(NCCO)nc(N3CCCC3)n2)c1,-,-,-,-,-,.,.,.
COc1cccc(/C=C2/C(=O)NN(c3ccc(C)c(C)c3)C2=O)c1,-,-,15,-,-,9.5%,-,-
COC(=O)c1ccc2c(=O)[nH]c(COC(=O)c3c(-c4ccccc4)noc3C)nc2c1,-,-,-,-,-,.,.,.
O=S(=O)(Nc1ccc2c(c1)nc1n2CCN(Cc2ccccc2)C1)c1ccccc1,-,-,-,-,-,.,.,.
CC1=NOC(=O)/C1=C/c1ccc(O)c(Br)c1,-,-,9.1,38,-,30%,-,68%
C=CCN(c1ccc(C(=O)NCCc2ccccc2)cc1)S(C)(=O)=O,-,-,-,-,-,.,.,.
O=C(CCN1CCOCC1)c1ccccc1,-,-,-,-,-,-,36%,23%
CC1CCN(c2c(NCC3CCC(C(=O)NCc4ccccc4)CC3)c(=O)c2=O)CC1 (configuration not stated),-,-,-,-,-,.,-,-
CC1=C(C#N)c2nc(N)c(C#N)c(C)c2/C1=C\c1ccc(-c2ccccc2C(=O)O)o1,.,-,5.6,.,.,24%,32%,-
OC(COc1ccc2ccccc2c1Br)Cn1cnc(-c2ccccc2)c1 (configuration not stated),-,-,9.3,-,-,10%,-,-
N#C/C(=C\c1ccc(Cl)c([N+](=O)[O-])c1)c1ccccn1,-,-,9,-,-,16%,-,-
O=C1NC(=S)S/C1=C\c1coc2ccc(O)cc2c1=O,-,-,6.3,-,-,26%,65%,-
Cc1ccc(C(C[N+](=O)[O-])Sc2ccc(N)cc2)cc1 (configuration not stated),-,-,14,33,-,28%,-,-
COc1ccc(CN2CCN(C(=O)c3cccc4ccccc34)CC2)c(OC)c1OC,-,-,-,-,-,.,.,.
CCc1nc(SCC(=O)Nc2nnc(CC(C)C)s2)n[nH]1,-,-,-,-,-,.,.,.
Nc1sc(-c2ccccc2)cc1C(=O)N/N=C/c1ccc(Cl)cc1,-,-,4.7,-,-,14%,28%,-
COc1ccccc1OCC(=O)NNC(=O)Nc1ccccc1,-,-,-,-,-,.,.,.
COC(=O)CN1C(=O)CC(C)(C)Sc2ccccc21,-,-,-,-,-,.,.,.
COc1ccc(/C=C2\Oc3cc(OCC(=O)N4CCC(C(=O)O)CC4)ccc3C2=O)c(OC)c1,-,-,-,-,-,.,.,.
O=C(COc1ccccc1)N=C1SC2CS(=O)(=O)CC2N1Cc1ccccc1 (configuration not stated),-,-,-,-,-,.,.,.
CC1Cc2ccccc2N1Cc1nc2scc(-c3cccs3)c2c(=O)[nH]1 (configuration not stated),-,-,9.3,-,-,-,-,-
COC(=O)c1ccc(COc2ccccc2/C=C(\C#N)C(=O)Nc2ccccc2C)cc1,-,-,-,-,-,-,-,-
